Data taken from article PMC2695661 (The Journal of Endocrinology, 2009).
pEC50: −log10 of the molar value. “Also recorded” adds a separate entry of the source. Square brackets hold non-standard residues; d marks the D form. Peptide text beside a SMILES is read from it. pGlu = O=C1CC[C@@H](C(=O)O)N1

Tests used:
cGnRH-R-I [1] = molecular target: T1, cGnRH-R-I (Gallus gallus, UniProt Q9DDC9); experiment: Inositol phosphate assay, cGnRH-R-I transfected COS-7 cells; assay type: cell-based, chicken
T1 sequence (Q9DDC9 1-375): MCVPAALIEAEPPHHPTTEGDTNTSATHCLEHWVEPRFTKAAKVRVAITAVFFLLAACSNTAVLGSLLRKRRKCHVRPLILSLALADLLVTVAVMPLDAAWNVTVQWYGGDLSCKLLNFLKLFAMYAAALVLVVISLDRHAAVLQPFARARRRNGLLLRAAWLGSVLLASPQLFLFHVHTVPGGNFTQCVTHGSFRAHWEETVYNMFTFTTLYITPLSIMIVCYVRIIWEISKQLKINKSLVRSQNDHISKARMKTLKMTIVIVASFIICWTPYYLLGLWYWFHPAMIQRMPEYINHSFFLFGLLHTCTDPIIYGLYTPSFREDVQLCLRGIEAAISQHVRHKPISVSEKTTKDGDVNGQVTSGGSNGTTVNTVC
In short: (§1)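 COS-7 cells were electroporated with a chicken type I or type III GnRH receptor expression construct and grown in DMEM with 10% FCS, 4 mM L-glutamine and penicillin/streptomycin at 37 °C, 5% CO2. After 24 h, cells were labelled 24 h with [3H]-myo-inositol in inositol-free DMEM. They were then washed in 25 mM HEPES-DMEM with 10 mM LiCl and stimulated 1 h at 37 °C with analogue. Antagonist mode included 1 nM GnRH-II. Reactions were stopped with 10 mM formic acid. Total inositol phosphates were eluted from Dowex with 1 M ammonium formate/0.1 M formic acid. Assays were run in triplicate and fitted by non-linear regression.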

cGnRH-R-III [2] = molecular target: T2, cGnRH-R-III (Gallus gallus, UniProt Q5EFE0); experiment: Inositol phosphate assay, cGnRH-R-III transfected COS-7 cells; assay type: cell-based, chicken
T2 sequence (Q5EFE0 1-419): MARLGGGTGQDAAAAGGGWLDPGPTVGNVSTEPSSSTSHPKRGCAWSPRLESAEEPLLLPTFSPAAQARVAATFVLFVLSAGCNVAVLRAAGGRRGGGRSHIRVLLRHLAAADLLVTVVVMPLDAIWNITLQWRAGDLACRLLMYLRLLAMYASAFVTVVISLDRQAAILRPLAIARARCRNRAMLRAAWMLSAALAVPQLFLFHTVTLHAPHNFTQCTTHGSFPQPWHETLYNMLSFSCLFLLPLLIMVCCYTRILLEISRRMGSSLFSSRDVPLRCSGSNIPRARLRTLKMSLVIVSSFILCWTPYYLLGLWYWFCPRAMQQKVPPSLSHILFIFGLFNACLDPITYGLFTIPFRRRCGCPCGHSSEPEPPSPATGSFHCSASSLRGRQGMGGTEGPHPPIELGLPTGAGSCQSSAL
In short: as §1

cGnRH-R-III [3] = molecular target: T2, cGnRH-R-III; experiment: Whole cell radioligand binding assay, cGnRH-R-III transfected COS-7 cells; set-up: species or system chicken
cGnRH-R-I [4] = molecular target: T1, cGnRH-R-I; experiment: Whole cell radioligand binding assay, cGnRH-R-I transfected COS-7 cells; set-up: species or system chicken

Row | Molecule | pEC50 (cGnRH-R-I [1]) | pEC50 (cGnRH-R-III [2]) | inositol phosphate production potency, GnRH-II relative to cGnRH-I (cGnRH-R-I [1]; cGnRH-R-I) | fold higher affinity for GnRH-II than for cGnRH-I (cGnRH-R-III [3]) | fold higher affinity for GnRH-II than for sGnRH-III (cGnRH-R-III [3]) | inositol phosphate accumulation, GnRH-II relative to cGnRH-I (cGnRH-R-III [2]; cGnRH-R-III transfected cells) | fold higher affinity for GnRH-II than for cGnRH-I (cGnRH-R-I [4]) | fold higher affinity for GnRH-II than for sGnRH-III (cGnRH-R-I [4])
1 | CC(C)C[C@H](NC(=O)[C@H](Cc1c[nH]c2ccccc12)NC(=O)CNC(=O)[C@H](Cc1ccc(O)cc1)NC(=O)[C@H](CO)NC(=O)[C@H](Cc1c[nH]c2ccccc12)NC(=O)[C@H](Cc1c[nH]cn1)NC(=O)[C@@H]1CCC(=O)N1)C(=O)N1CCC[C@H]1C(=O)NCC(N)=O [sGnRH-III] ([pGlu]HWSYGWLPG-NH2) | 7.99 | 7.68 |  |  |  |  |  | 
2 | GnRH-II ([pGlu]HWSHGWYPG-NH2; ends and bridges not checked; UniProt O43555 24-33, looked up) |  |  | four times more potent; also recorded: four times more potently | 35 fold | 16 fold | six times more effective | 21 fold | 16 fold
